ChEMBL document CHEMBL1146083, “Novel potent and efficacious nonpeptidic urotensin II receptor agonists” (J Med Chem, 2006)
The source made the active and inactive calls. No cut-off for these calls is given here.

Columns and labels:
[1] = biological target: T1, Urotensin-2 receptor (Homo sapiens) (UniProt Q9UKP6); experiment: (§1) Activity against human urotensin-2 receptor expressed in NIH3T3 cells; format: cell-based
T1 sequence (whole entry): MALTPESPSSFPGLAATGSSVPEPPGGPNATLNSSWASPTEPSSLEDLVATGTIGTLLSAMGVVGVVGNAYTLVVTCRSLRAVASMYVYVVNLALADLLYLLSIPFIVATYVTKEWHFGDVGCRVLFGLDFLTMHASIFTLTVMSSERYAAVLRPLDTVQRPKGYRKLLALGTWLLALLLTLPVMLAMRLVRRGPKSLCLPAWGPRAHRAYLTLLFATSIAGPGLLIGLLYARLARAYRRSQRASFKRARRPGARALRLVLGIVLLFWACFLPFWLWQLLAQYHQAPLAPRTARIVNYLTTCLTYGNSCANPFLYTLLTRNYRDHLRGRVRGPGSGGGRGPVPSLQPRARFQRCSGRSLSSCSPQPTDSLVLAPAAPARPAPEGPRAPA
In short: (§2)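 R-SAT functional agonist assay. NIH-3T3 cells grown to 80% confluence in DMEM with 10% bovine calf serum, then transfected for 18 h with human UII receptor plus β-galactosidase marker. Cells frozen, thawed and plated in DMEM with 0.4% calf serum and 30% UltraCulture onto compound. Five-day incubation in 5% CO2, then reporter read at 420 nm. Eight doses in triplicate; pEC50 averaged over 2-6 determinations; efficacy normalized to UII as 100%.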

Urotensin-2 receptor = biological target: T2, Urotensin-2 receptor (Homo sapiens, UniProt Q9UKP6); experiment: as §1; format: cell-based; in short: as §2
T2 sequence (Q9UKP6 whole entry): T1 sequence (whole entry)

| Compound | Efficacy [1] [%] | EC50 (Urotensin-2 receptor) [nM] | Log EC50 [1] |
| --- | --- | --- | --- |
| CN(C)CC[C@@H](NC(=O)c1ccc(-c2ccccc2)cc1)c1ccc(Cl)cc1 | 96 | 1450 | – |
| CN(C)CCC(NC(=O)c1ccc2c(c1)OCO2)c1ccc(Cl)cc1 (configuration not stated) | 154 | – | – |
| COc1ccc(NC(=O)OC(CCN(C)C)c2ccc(Cl)cc2)cc1 (configuration not stated) | 170 | 1660 | – |
| Cc1ccc(C(=O)NC(CCN(C)C)c2ccc(Cl)cc2)c(C)c1 (configuration not stated) | 147 | – | – |
| CN(C)CCC(NC(=O)NCc1ccccc1)c1ccc(Cl)cc1 (configuration not stated) | 179 | 2000 | – |
| CO[C@@H](C(=O)N[C@H](CCN(C)C)c1ccc(Cl)cc1)c1ccccc1 | 112 | 5010 | – |
| CN(C)CCC(NC(=O)Cc1ccccc1)c1ccc(Cl)cc1 (configuration not stated) | 155 | – | – |
| CN(C)CCC(OC(=O)c1ccc(C(F)(F)F)cc1)c1ccc(Cl)cc1 (configuration not stated) | 47 | 1740 | – |
| CN(C)CCC(NC(=O)Nc1ccc(C(C)(C)C)cc1)c1ccc(Cl)cc1 (configuration not stated) | 103 | 275 | – |
| CN(C)CCC(NC(=O)Nc1ccc2ccccc2c1)c1ccc(Cl)cc1 (configuration not stated) | 106 | 288 | – |
| CN(C)CCC(NC(=O)Nc1ccc(-c2ccccc2)cc1)c1ccc(Cl)cc1 (configuration not stated) | 91 | 145 | – |
| CN(C)CCC(NS(=O)(=O)c1ccc2ccccc2c1)c1ccc(Cl)cc1 (configuration not stated) | – | – | inactive |
| Cc1cc2c(cc1C)C(=O)OC(CCN(C)C)(c1ccc(Cl)cc1)C2 (configuration not stated) | 146 | 135 | – |
| CN(C)CCC(OC(=O)Nc1ccc(-c2ccccc2)cc1)c1ccc(Cl)cc1 (configuration not stated) | 58 | 269 | – |
| CN(C)CC[C@H](NC(=O)c1ccc2ccccc2c1)c1ccc(Cl)cc1 | 109 | 407 | – |
| CN(C)CCC1(c2ccc(Cl)cc2)Cc2ccccc2C(=O)O1 (configuration not stated) | 133 | 1120 | – |
| CN(C)CCC(NC(=O)Nc1ccc(C(F)(F)F)cc1)c1ccc(Cl)cc1 (configuration not stated) | 105 | 117 | – |
| CN(C)CCC(NC(=O)c1ccccc1)c1ccc(Cl)cc1 (configuration not stated) | 158 | – | – |
| CN(C)CCC(OC(=O)Nc1ccc2ccccc2c1)c1ccc(Cl)cc1 (configuration not stated) | 89 | 525 | – |
| CN(C)CCC(NS(=O)(=O)c1ccc(-c2ccccc2)cc1)c1ccc(Cl)cc1 (configuration not stated) | – | – | inactive |
| Cc1ccc(COC(CCN(C)C)c2ccc(Cl)cc2)cc1 (configuration not stated) | – | – | inactive |

| Compound | Efficacy [1] [%] | EC50 (Urotensin-2 receptor) [nM] | Log EC50 [1] |
| --- | --- | --- | --- |
| COc1ccc(NC(=O)NC(CCN(C)C)c2ccc(Cl)cc2)cc1 (configuration not stated) | 195 | 2000 | – |
| CN(C)CCC(OC(=O)Nc1ccc(Oc2ccccc2)cc1)c1ccc(Cl)cc1 (configuration not stated) | 107 | 191 | – |
| CN(C)CCC(NC(=O)c1ccc(C(F)(F)F)cc1)c1ccc(Cl)cc1 (configuration not stated) | 115 | 77.6 | – |
| CN(C)CCC(NC(=O)Nc1ccc(Oc2ccccc2)cc1)c1ccc(Cl)cc1 (configuration not stated) | 108 | 110 | – |
| COc1cccc(NC(=O)NC(CCN(C)C)c2ccc(Cl)cc2)c1 (configuration not stated) | 146 | – | – |
| Cc1ccc(C)c(C(=O)NC(CCN(C)C)c2ccc(Cl)cc2)c1 (configuration not stated) | 164 | – | – |
| CN(C)CCC(OC(=O)Nc1ccc(C(C)(C)C)cc1)c1ccc(Cl)cc1 (configuration not stated) | 105 | 1820 | – |
| CN(C)CCC(NC(=O)c1ccc(-c2ccccc2)cc1)c1ccc(Cl)cc1 (configuration not stated) | 116 | – | – |
| Cc1ccc(S(=O)(=O)NC(CCN(C)C)c2ccc(Cl)cc2)cc1 (configuration not stated) | 74 | – | – |
| Cc1c(Cl)cccc1C(=O)NC(CCN(C)C)c1ccc(Cl)cc1 (configuration not stated) | 142 | – | – |
| Cc1cccc(C(=O)NC(CCN(C)C)c2ccc(Cl)cc2)c1C (configuration not stated) | 159 | – | – |
| CO[C@@H](C(=O)N[C@@H](CCN(C)C)c1ccc(Cl)cc1)c1ccccc1 | 165 | 871 | – |
| CN(C)CCC(OC(=O)Nc1ccc(C(F)(F)F)cc1)c1ccc(Cl)cc1 (configuration not stated) | 94 | 251 | – |
| CN(C)CC[C@H](NC(=O)c1ccc(-c2ccccc2)cc1)c1ccc(Cl)cc1 | 116 | 32.4 | – |
| CN(C)CCC(NC(=O)c1ccc(Oc2ccccc2)cc1)c1ccc(Cl)cc1 (configuration not stated) | 89 | – | – |
| Cc1cc(C)c(C(=O)NC(CCN(C)C)c2ccc(Cl)cc2)cc1C (configuration not stated) | 159 | – | – |
| COc1cccc(C(=O)NC(CCN(C)C)c2ccc(Cl)cc2)c1C (configuration not stated) | 179 | – | – |
| COc1ccc(C(=O)NC(CCN(C)C)c2ccc(Cl)cc2)cc1 (configuration not stated) | 162 | – | – |
| Cc1cccc(Cl)c1C(=O)NC(CCN(C)C)c1ccc(Cl)cc1 (configuration not stated) | 105 | – | – |
| CN(C)CCC(NC(=O)c1ccc(N(C)C)cc1)c1ccc(Cl)cc1 (configuration not stated) | 150 | – | – |

Now from value to molecule:

| Efficacy [1] [%] | EC50 (Urotensin-2 receptor) [nM] | Log EC50 [1] | Compound |
| --- | --- | --- | --- |
| 140 | 1020 | – | CCc1ccccc1C(=O)N[C@@H](CCN(C)C)c1ccc(Cl)cc1 |
| 53 | – | – | CN(C)CCC(OC(=O)c1ccc(-c2ccccc2)cc1)c1ccc(Cl)cc1 (configuration not stated) |
| 119 | – | – | Cc1ccsc1C(=O)OC(CCN(C)C)c1ccc(Cl)cc1 (configuration not stated) |
| 95 | – | – | Cc1cc(Br)ccc1C(=O)OC(CCN(C)C)c1ccc(Cl)cc1 (configuration not stated) |
| 56 | – | – | Cc1ccc(C(=O)OC(CCN(C)C)c2ccc(Cl)cc2)cc1 (configuration not stated) |
| 175 | – | – | Cc1ccccc1NC(=O)NC(CCN(C)C)c1ccc(Cl)cc1 (configuration not stated) |
| 88 | 1950 | – | COc1cccc(C(=O)OC(CCN(C)C)c2ccc(Cl)cc2)c1C (configuration not stated) |
| 128 | – | – | CCc1ccccc1C(=O)OC(CCN(C)C)c1ccc(Cl)cc1 (configuration not stated) |
| – | – | inactive | COc1ccccc1COC(CCN(C)C)c1ccc(Cl)cc1 (configuration not stated) |
| 104 | 1510 | – | CN(C)CCC(OC(=O)c1cn(C)c2ccccc12)c1ccc(Cl)cc1 (configuration not stated) |
| 86 | – | – | Cc1ccc(C)c(C(=O)OC(CCN(C)C)c2ccc(Cl)cc2)c1 (configuration not stated) |
| 49 | – | – | CN(C)CCC(OC(=O)c1ccc2ccccc2c1)c1ccc(Cl)cc1 (configuration not stated) |
| 175 | – | – | Cc1ccccc1C(=O)NC(CCN(C)C)c1ccc(Cl)cc1 (configuration not stated) |
| 118 | – | – | Cc1c(Cl)cccc1C(=O)OC(CCN(C)C)c1ccc(Cl)cc1 (configuration not stated) |
| 91 | 1150 | – | Cc1cccc(C(=O)OC(CCN(C)C)c2ccc(Cl)cc2)c1C (configuration not stated) |
| 176 | – | – | Cc1ccccc1NC(=O)OC(CCN(C)C)c1ccc(Cl)cc1 (configuration not stated) |
| 95 | – | – | CN(C)CCC(OC(=O)c1cccc2ccccc12)c1ccc(Cl)cc1 (configuration not stated) |
| 73 | 1380 | – | CN(C)CCC(OC(=O)c1cc2ccccc2n1C)c1ccc(Cl)cc1 (configuration not stated) |
| 84 | 2190 | – | COc1ccc(C(=O)OC(CCN(C)C)c2ccc(Cl)cc2)cc1 (configuration not stated) |
| 60 | – | – | Cc1cc(C)c(C(=O)OC(CCN(C)C)c2ccc(Cl)cc2)cc1C (configuration not stated) |
| 180 | – | – | CN(C)CCC(OC(=O)NCc1ccccc1)c1ccc(Cl)cc1 (configuration not stated) |
| 136 | – | – | COc1cccc(NC(=O)OC(CCN(C)C)c2ccc(Cl)cc2)c1 (configuration not stated) |
| 126 | – | – | Cc1ccccc1C(=O)OC(CCN(C)C)c1ccc(Cl)cc1 (configuration not stated) |
